Test [1] in a line: Selectivity index, ratio of IC50 for taq polymerase to IC50 for human telomerase. The method in brief: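 Selectivity index is the ratio of the concentration giving 50% Taq polymerase inhibition to the concentration giving 50% telomerase inhibition (modified TRAP, SGC-7901 cell extract).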
The target in test [2] is T1, Telomerase reverse transcriptase (Homo sapiens, UniProt O14746). Nature of the test: Inhibition of human telomerase in human SGC7901 cells by TRAP assay.
For test [3], the target named is DNA polymerase I, thermostable (Thermus aquaticus, UniProt P19821). Nature of the test: Inhibition of Thermus aquaticus taq polymerase.
For another test, the system named is SGC-7901. Nature of the test: Cytotoxicity against human SGC7901 after 48 hrs by MTT assay. Type of test: functional, cell-based. The method in brief:
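SGC-7901 cells were diluted to 3 × 10⁴ cells/mL and seeded at 100 µL per well, then held 24 h at 37 °C in 5% CO₂ before treatment. Samples at pre-set concentrations went into six wells each, with 5-fluorouracil as positive control and DMSO as negative control. Read-out was absorbance at 570 nm. Data are the mean ± SD of three experiments in triplicate. IC50 is the concentration at which 50% of cells survive.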
In general terms: Formazan colour is commonly taken as a measure of viable cells.

The target of test [4] is DNA polymerase I, thermostable (Thermus aquaticus) (UniProt P19821). Nature of the test: Inhibition of Thermus aquaticus taq polymerase at 0 to 60 uM.
The target of test [5] is T1, Telomerase reverse transcriptase. Put plainly: Inhibition of human telomerase in human SGC7901 cells at 0 to 60 uM by TRAP assay. It counts as cell-based. As to conditions: SGC-7901. The method in brief: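 Telomerase inhibition was measured by a modified TRAP assay using SGC-7901 cell extract. Compounds were tested across the stated concentration range. IC50 is the concentration giving 50% telomerase inhibition. Ethidium bromide served as reference control.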

[6] abbreviates: Homo sapiens, SGC-7901, 48 h, read-out: IC50.

Values after ≈ are worked out from the molar mass of the structure shown. Active and inactive are the calls of the source. The rule behind the calls is not given here.

T1 sequence (O14746 whole entry): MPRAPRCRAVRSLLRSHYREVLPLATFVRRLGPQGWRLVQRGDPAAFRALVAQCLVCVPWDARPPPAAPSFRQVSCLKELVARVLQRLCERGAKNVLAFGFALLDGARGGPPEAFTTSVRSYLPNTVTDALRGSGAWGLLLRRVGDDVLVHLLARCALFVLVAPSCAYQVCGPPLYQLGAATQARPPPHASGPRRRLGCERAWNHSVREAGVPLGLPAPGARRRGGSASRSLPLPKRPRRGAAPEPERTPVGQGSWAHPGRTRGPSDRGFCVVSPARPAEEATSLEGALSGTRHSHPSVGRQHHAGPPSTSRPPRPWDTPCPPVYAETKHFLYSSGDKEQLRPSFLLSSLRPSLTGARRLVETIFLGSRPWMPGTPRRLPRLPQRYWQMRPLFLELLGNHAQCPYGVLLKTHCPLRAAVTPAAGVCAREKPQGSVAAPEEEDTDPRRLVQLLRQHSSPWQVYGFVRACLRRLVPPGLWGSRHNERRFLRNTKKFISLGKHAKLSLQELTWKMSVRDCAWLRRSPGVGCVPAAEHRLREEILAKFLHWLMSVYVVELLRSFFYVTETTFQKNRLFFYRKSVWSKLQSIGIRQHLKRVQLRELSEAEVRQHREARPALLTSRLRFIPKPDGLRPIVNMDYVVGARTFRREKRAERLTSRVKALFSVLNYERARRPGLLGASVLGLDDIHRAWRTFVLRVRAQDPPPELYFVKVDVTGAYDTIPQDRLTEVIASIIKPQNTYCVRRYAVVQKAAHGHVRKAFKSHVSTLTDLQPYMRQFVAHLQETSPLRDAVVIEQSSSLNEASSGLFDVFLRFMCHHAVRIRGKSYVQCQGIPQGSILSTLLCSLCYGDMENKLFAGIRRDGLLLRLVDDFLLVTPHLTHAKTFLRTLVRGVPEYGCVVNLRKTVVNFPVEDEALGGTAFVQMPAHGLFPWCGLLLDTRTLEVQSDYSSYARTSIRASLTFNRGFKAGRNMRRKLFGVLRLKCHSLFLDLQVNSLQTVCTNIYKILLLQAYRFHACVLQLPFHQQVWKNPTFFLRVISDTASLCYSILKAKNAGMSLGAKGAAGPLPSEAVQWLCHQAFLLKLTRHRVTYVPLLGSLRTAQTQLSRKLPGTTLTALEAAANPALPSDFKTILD
DNA polymerase I, thermostable, sequence (P19821 whole entry): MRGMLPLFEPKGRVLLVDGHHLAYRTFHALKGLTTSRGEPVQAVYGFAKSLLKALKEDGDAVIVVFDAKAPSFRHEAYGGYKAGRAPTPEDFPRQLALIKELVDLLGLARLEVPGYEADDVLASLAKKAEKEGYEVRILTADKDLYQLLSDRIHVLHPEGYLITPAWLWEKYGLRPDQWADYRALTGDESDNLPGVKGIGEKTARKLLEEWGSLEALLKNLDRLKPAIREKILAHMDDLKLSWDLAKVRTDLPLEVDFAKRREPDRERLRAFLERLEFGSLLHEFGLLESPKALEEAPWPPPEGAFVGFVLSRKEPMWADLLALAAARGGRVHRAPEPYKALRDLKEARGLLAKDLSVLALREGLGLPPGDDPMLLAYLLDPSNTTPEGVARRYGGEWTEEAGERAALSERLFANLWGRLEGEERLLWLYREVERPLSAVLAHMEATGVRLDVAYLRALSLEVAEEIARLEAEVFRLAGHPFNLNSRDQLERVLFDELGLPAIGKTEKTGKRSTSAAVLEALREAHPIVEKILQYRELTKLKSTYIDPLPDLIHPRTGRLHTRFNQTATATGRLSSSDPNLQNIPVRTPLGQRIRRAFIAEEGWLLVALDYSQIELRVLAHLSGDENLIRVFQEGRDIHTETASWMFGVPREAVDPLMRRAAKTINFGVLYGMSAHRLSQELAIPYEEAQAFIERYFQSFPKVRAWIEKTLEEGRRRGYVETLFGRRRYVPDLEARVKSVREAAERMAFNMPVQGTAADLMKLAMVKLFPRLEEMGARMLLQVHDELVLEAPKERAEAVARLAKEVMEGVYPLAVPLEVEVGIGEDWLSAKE
DNA polymerase I, thermostable (Thermus aquaticus), sequence (P19821 whole entry): as above

Broadly, the IC50 is the concentration that gives 50% inhibition. On to `COc1ccc(-c2coc3cc(OCc4ccc(Cl)nc4)ccc3c2=O)cc1`, for which, in test [1], the Ratio IC50 was 3. Besides, the IC50 in test [2] amounted to 2.5 µM; in test [3] it was 7.5 µM; in the test on SGC-7901 (setting [6]), 31.9 µg/mL (≈ 81.1 µM).

On to `COc1ccc(-c2oc3ccccc3c(=O)c2OCc2ccc(Cl)nc2)cc1`, for which the inhibition entry in test [4] and in test [5] was “inactive” throughout. For the same molecule, the 50% inhibitory concentration (IC50) entry with SGC-7901 (sgc-7901) is on record as “Not Active”.

On to `O=c1[nH]cc(F)c(=O)[nH]1` [FLUOROURACIL], for which the IC50 in the test on SGC-7901 (setting [6]) was found to be 7.38 µg/mL (≈ 56.7 µM).

Consider `CC(=O)N1N=C(C)CC1c1ccc(OCc2ccc(Cl)nc2)cc1` (stereo unspecified), for which the values for the IC50 (in test [2]; in the test with SGC-7901 (sgc-7901)) were 46.7 µM and “Not Active”, respectively.

As for `CC(=O)N1N=C(C)CC1c1ccccc1OCc1ccc(Cl)nc1` (stereo unspecified), the inhibition entry in test [5] was “inactive”. The IC50 was 53.2 µM in test [3] and “Not Active” with SGC-7901 (sgc-7901).

Regarding `O=c1cc(-c2ccc(OCc3ccc(Cl)nc3)cc2)oc2cc(OCc3ccc(Cl)nc3)cc(O)c12`, in test [1], the Ratio IC50 worked out at 2.5. Further, the IC50 in test [2] came to 0.8 µM; in test [3], 2 µM; in the test with SGC-7901 (setting [6]) it was 22.3 µg/mL (≈ 42.7 µM).

Consider `O=c1cc(-c2ccc(OCc3ccc(Cl)nc3)cc2)oc2cc(O)cc(O)c12`, for which the Ratio IC50 in test [1] worked out at 1.9. For the same molecule, the IC50 in test [2] came out at 3.5 µM; in test [3], 6.8 µM; in the test with SGC-7901 (setting [6]), 25.9 µg/mL (≈ 65.5 µM).

As for `O=c1cc(-c2ccccc2)oc2cc(OCc3ccc(Cl)nc3)cc(O)c12`, in test [1], the Ratio IC50 was determined as 1.3. For the same molecule, the results for the half-inhibitory concentration (IC50) (in test [2]; in test [3]; in the test on SGC-7901 (sgc-7901)) were 20.9 µM, 27.5 µM and “Not Active”, respectively.

Turning to `COc1ccc(-c2cc(=O)c3ccc(OCc4ccc(Cl)nc4)cc3o2)cc1`, the Ratio IC50 in test [1] is 2.1. Moreover, the IC50 in test [2] is 3.1 µM; in test [3] it was 6.4 µM; with SGC-7901 (setting [6]), 35.2 µg/mL (≈ 89.3 µM).

`O=c1cc(-c2ccc(OCc3ccc(Cl)nc3)cc2)oc2cc(OCc3ccc(Cl)nc3)ccc12`: the Ratio IC50 in test [1] was 1.6. The results for the half-inhibitory concentration (IC50) (in test [2]; in test [3]; in the test on SGC-7901 (setting [6])) were 3 µM, 5 µM and 18.4 µg/mL (≈ 36.5 µM), respectively.

For the molecule `O=c1c(OCc2ccc(Cl)nc2)c(-c2ccccc2)oc2ccccc12`, the inhibition entry in test [4] and in test [5] was “inactive” in each case. Moreover, the IC50 entry in the test with SGC-7901 (sgc-7901) is listed as “Not Active”.

Source of the values: ChEMBL document CHEMBL1177815, “Synthesis and molecular docking studies of novel 2-chloro-pyridine derivatives containing flavone moieties as potential antitumor agents” (Bioorg Med Chem Lett, 2010).
